Experimental data of several laboratories.
Each line is one published result; the experiments were not run side by side.
Target: Cholinesterase (BCHE, Homo sapiens, UniProt P06276)
Read-out: enzyme activity
Action: inhibitor

SMILES | method | IC50 [nM]
C#CCN(C)CCCOc1cccc(CN(C)c2c3c(nc4ccccc24)CCCC3)c1 | Ellman | 410
COc1ccc(S(=O)(=O)Oc2ccc3ccccc3c2C=NNC(=O)c2ccc(F)cc2)cc1 | Ellman | 134
O=[N+]([O-])c1c[nH]c(-c2n[nH]c(=S)n2/N=C/c2ccc(Oc3ccccc3)cc2)c1 | Ellman | 21100
C#CCN(C)CCCCCOCc1ccc(CN(C)c2c3c(nc4ccc(C)cc24)CCCC3)cc1 | Ellman | 1120
O=[N+]([O-])c1c[nH]c(-c2n[nH]c(=S)n2/N=C/c2ccc(F)c([N+](=O)[O-])c2)c1 | Ellman | 16100
COc1ccc(S(=O)(=O)Oc2ccccc2C=NNC(=O)c2ccc(F)cc2)cc1 | Ellman | 114
C#CCN(C)CCCCCCCCOc1cccc(CN(C)c2c3c(nc4ccccc24)CCCC3)c1 | Ellman | 910
Cn1cc(-c2cc(C(=O)NN=Cc3ccccc3Cl)no2)c2ccccc21 |  | > 100000
O=[N+]([O-])c1c[nH]c(-c2n[nH]c(=S)n2/N=C/c2ccc(F)cc2)c1 | Ellman | 9100
CSc1ccc(C=NNC(=O)c2cc(-c3cn(C)c4ccccc34)on2)cc1 |  | > 100000
COc1ccc(/C=N/n2c(-c3cc([N+](=O)[O-])c[nH]3)n[nH]c2=S)cc1 | Ellman | 26200
CCN(CC)c1ccc(C=NNC(=O)c2ccc(F)cc2)c(OS(=O)(=O)c2ccc(OC)cc2)c1 | Ellman | 97.2
COc1ccc(OC)c(C=NNC(=O)c2cc(-c3cn(C)c4ccccc34)on2)c1 |  | > 100000
C#CCN(C)CCCCOc1cccc(CN(C)c2c3c(nc4ccccc24)CCCC3)c1 | Ellman | 370
O=[N+]([O-])c1c[nH]c(-c2n[nH]c(=S)n2/N=C/c2ccc(Cl)cc2[N+](=O)[O-])c1 | Ellman | 16400
C#CCN(C)CCOc1cccc(CN(C)c2c3c(nc4ccccc24)CCCC3)c1 | Ellman | 2000
COc1ccccc1C=NNC(=O)c1cc(-c2cn(C)c3ccccc23)on1 |  | > 100000
O=[N+]([O-])c1c[nH]c(-c2n[nH]c(=S)n2/N=C/c2cc(Cl)cc(Cl)c2)c1 | Ellman | 14300
C#CCN(C)CCCCOCc1ccc(CN(C)c2c3c(nc4ccccc24)CCCC3)cc1 | Ellman | 1470
O=[N+]([O-])c1c[nH]c(-c2n[nH]c(=S)n2/N=C/c2ccc(Br)c(Br)c2)c1 | Ellman | 28400
Cn1cc(-c2cc(C(=O)NN=Cc3ccccc3)no2)c2ccccc21 |  | > 100000
C#CCN(C)CCCCCCOCc1ccc(CN(C)c2c3c(nc4ccc(C)cc24)CCCC3)cc1 | Ellman | 1270
